Assay results of several laboratories.
Lines come from different studies, so protocols differ.
Target: Serine/threonine-protein kinase PAK 1 (PAK1, Homo sapiens, UniProt Q13153)

COc1cc(-c2cn(C3CCc4c(F)cccc4N(CC(F)(F)F)C3=O)nn2)ccc1-n1cnc(C)c1 (stereo not drawn)  remaining binding (cell-free assay, competition with immobilised ligand; 1 µM): 93%
CN(CCCC(F)(F)F)c1nccc(-c2cnn3ncccc23)n1  remaining binding (binding; 1 µM): 98%
COc1cnc(Nc2cccc(S(N)(=O)=O)c2)nc1N1CCN(c2ccccc2)C(=O)C1  remaining binding (binding, competition with immobilised ligand; 1 µM): 100%
CS(=O)(=O)c1cc(C2(NC(=O)c3cncc4c3cnn4-c3ccc(F)cc3)CC2)ccn1  remaining binding (cell-free assay, competition with immobilised ligand; 1 µM): 100%
O=C(NCCCN1CCOCC1)c1ccc(Nc2ncc(Cl)c(-c3ccc(Cl)s3)n2)cc1  remaining binding (binding, competition with immobilised ligand; 1 µM): 98%
Cc1nc(C2CCN(C(=O)c3ccc(OC(F)(F)F)cc3N)CC2)c2ncc(N3CCN(C)CC3)cc2n1  remaining binding (cell-free assay, competition with immobilised ligand; 1 µM): 100%
Nc1ncc2c(n1)-c1c([nH]c3ccc(C#CC4CC4)cc13)CCCC2  remaining binding (binding, competition with immobilised ligand; 1 µM): 83%
O=C(NCC1CCOCC1)c1n[nH]cc1NC(=O)c1c(F)cccc1F  remaining binding (binding, competition with immobilised ligand; 1 µM): 100%
c1cnn2ncc(-c3ccnc(N4CCC45COC5)n3)c2c1  remaining binding (binding; 1 µM): 90%
NS(=O)(=O)c1cc(NC(=O)Cc2ccccc2)ccc1Oc1cccc(Cl)c1  remaining binding (cell-free assay, competition with immobilised ligand; 1 µM): 88%
CN(C)c1nccc(-c2cnn3ncccc23)n1  remaining binding (binding; 1 µM): 100%
COc1ncc2cc3ccccc3nc2c1C#N  remaining binding (cell-free assay, competition with immobilised ligand; 5 µM): 97%
O=C(Nc1cccnn1)N1CCC(=Cc2cccc(Oc3ccc(C(F)(F)F)cn3)c2)CC1  remaining binding (cell-free assay, competition with immobilised ligand; 1 µM): 72%
N[C@H]1CCN(c2nccc(-c3cnn4ncccc34)n2)C1  remaining binding (binding; 1 µM): 100%
O=C(c1ccc(Nc2nccc(-c3cc4ccccc4s3)n2)cc1)N1CCC(N2CCCC2)CC1  remaining binding (binding, competition with immobilised ligand; 1 µM): 80%
C[C@@H]1CN(c2ccc3ncc(-c4ccc5[nH]nc(C6CC6)c5c4)n3n2)C[C@H](C)O1  remaining binding (binding, competition with immobilised ligand; 0.5 µM): 98%
CN(C)C(=O)Cn1cc(-c2nc([C@@](C)(c3ccc(-c4cnc(N)nc4)cc3)C3CC3)no2)cn1  remaining binding (cell-free assay, competition with immobilised ligand; 1 µM): 100%
CN(c1nccc(-c2cnn3ncccc23)n1)C1CC1  remaining binding (binding; 1 µM): 100%
O=C(c1ccc(Nc2ncc(Cl)c(-c3cc4ccccc4s3)n2)cc1)N1CCC(N2CCCC2)CC1  remaining binding (binding, competition with immobilised ligand; 1 µM): 85%
CCN1CCN(Cc2ccc(C(=O)Nc3ccc(C)c(Oc4ccc5c(c4)CC(=O)N5)c3)cc2C(F)(F)F)CC1  remaining binding (binding, competition with immobilised ligand; 1 µM): 100%
C[C@@H]1CCN(c2nccc(-c3cnn4ncccc34)n2)C1  remaining binding (binding; 1 µM): 100%
CO[C@@H](C)c1c(Nc2ccc([C@H](N(C)C(=O)C3CCS(=O)(=O)CC3)C(F)(F)F)cc2)cnc2cc(Cl)nn12  remaining binding (cell-free assay, competition with immobilised ligand; 1 µM): 74%
Cc1cnn2ncc(-c3ccnc(N(C)C)n3)c2c1  remaining binding (binding; 1 µM): 71%
CC(C)(C)c1ccc(-c2nc(CBr)nn2-c2cccc(O)c2)cc1  remaining binding (cell-free assay, competition with immobilised ligand; 10 µM): 98%
